In ChEMBL document CHEMBL1148903, “New decalin derivatives, eujavanoic acids A and B, from Eupenicillium javanicum” (2004):
The source made the active and inactive calls. No cut-off for these calls is given here.

How the values were obtained:
[1] = system: Aspergillus fumigatus; experiment: Antifungal activity against Aspergillus fumigatus at 10 mg/disk after 48 hrs; assay type: functional
Procedure, shortened: (§1)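 Paper disk diffusion assay against Aspergillus fumigatus on potato dextrose agar. Compound was applied per disk, and activity was recorded after 48 h incubation. Other assay conditions follow an earlier published method.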

[2] = system: Aspergillus fumigatus; experiment: Antifungal activity against Aspergillus fumigatus at 1 mg/disk after 48 hrs; assay type: functional; procedure, shortened: as §1
[3] = system: Aspergillus fumigatus; experiment: Antifungal activity against Aspergillus fumigatus at 5 mg/disk after 48 hrs; assay type: functional; procedure, shortened: as §1
[4] = system: Aspergillus fumigatus; experiment: Antifungal activity against Aspergillus fumigatus up to 100 ug/disk after 48 hrs; assay type: functional, organism-based; procedure, shortened: as §1
[5] = system: Aspergillus fumigatus; experiment: Antifungal activity against Aspergillus fumigatus at 0.5 mg/disk after 48 hrs; assay type: functional; procedure, shortened: as §1

SMILES	inhibition zone (IZ) [1] [mm]	inhibition zone (IZ) [3] [mm]	Activity [4]	Activity [5]	other results
C[C@@H]1[C@H](O)[C@@H](C)/C=C/C=C/C=C/C=C/C=C/C=C/C=C/[C@H](O[C@@H]2O[C@H](C)[C@@H](O)[C@H](N)[C@@H]2O)C[C@@H]2O[C@](O)(C[C@@H](O)C[C@@H](O)[C@H](O)CC[C@@H](O)C[C@@H](O)CC(=O)O[C@H]1C)C[C@H](O)[C@H]2C(=O)O [AMPHOTERICIN B]	13	14	–	–	inhibition zone (IZ) [2]: 11 mm
C[C@@H]1[C@H](CC[C@@H](O)C[C@@H](O)CC(=O)O)[C@H]2CCCCC2=C[C@H]1O	–	–	inactive	–	–
C[C@H]1C(=O)C=C2CCCC[C@@H]2[C@H]1CC[C@@H](O)C[C@@H](O)CC(=O)O	–	–	inactive	–	–
CCOC(=O)C[C@H](O)C[C@H](O)CC[C@@H]1[C@@H]2C(=CCC[C@@H]2OC(=O)[C@@H](C)CC)C=C[C@@H]1C	–	–	–	inactive	Activity [1]: inactive; Activity [2]: inactive; Activity [3]: inactive
CC[C@H](C)C(=O)O[C@H]1CCC[C@@H]2C=C[C@H](C)[C@H](CC[C@@H](O)C[C@@H](O)CC(=O)[O-])[C@@H]12.[Na+]	32	21	–	inactive	inhibition zone (IZ) [2]: 16 mm
CC[C@H](C)C(=O)O[C@H]1CCC[C@@H]2CC[C@H](C)[C@H](CC[C@@H](O)C[C@@H](O)CC(=O)[O-])[C@H]21.[Na+]	22	18	–	inactive	–
C[C@H]1C=CC2=CCC[C@H](O)[C@@H]2[C@H]1CC[C@@H](O)C[C@@H](O)CC(=O)O	–	–	inactive	–	–
